Reference: ChEMBL document CHEMBL1124219, “Inhibition of porcine pepsin by two substrate analogues containing statine. The effect of histidine at the P2 subsite on the inhibition of aspartic proteinases” (J Med Chem, 1988)
pIC50, pKi: −log10 of the molar value. *1 amine or outer side, *2 acyl side, *3 side chain or, on linkers, in order; H or OH if unused. Where a SMILES comes first, the peptide text is derived from it. [ ]: non-standard residue; d: D form. The star is where a group is joined. ξ: configuration not given here. Sta(3ξ) = CC(C)C[C@H](N[*:1])C(O)CC(=O)[*:2]; X1 = CC(C)CC(N[*:1])C(O)CC(C(=O)[*:2])C(C)C; Sta = CC(C)C[C@H](N)[C@@H](O)CC(=O)O; NMeH = CN[C@@H](Cc1c[nH]cn1)C(=O)O; NHCH2(2-pyridyl) = c1ccc(CN*)nc1; Isobutyryl = CC(C)C(=O)*; Boc = CC(C)(C)OC(=O)*

How the values were obtained:
Renin [1] = target: T1, Renin (Homo sapiens, UniProt P00797); assay: Inhibition of human renin at pH 6.0
T1 sequence (P00797 whole entry): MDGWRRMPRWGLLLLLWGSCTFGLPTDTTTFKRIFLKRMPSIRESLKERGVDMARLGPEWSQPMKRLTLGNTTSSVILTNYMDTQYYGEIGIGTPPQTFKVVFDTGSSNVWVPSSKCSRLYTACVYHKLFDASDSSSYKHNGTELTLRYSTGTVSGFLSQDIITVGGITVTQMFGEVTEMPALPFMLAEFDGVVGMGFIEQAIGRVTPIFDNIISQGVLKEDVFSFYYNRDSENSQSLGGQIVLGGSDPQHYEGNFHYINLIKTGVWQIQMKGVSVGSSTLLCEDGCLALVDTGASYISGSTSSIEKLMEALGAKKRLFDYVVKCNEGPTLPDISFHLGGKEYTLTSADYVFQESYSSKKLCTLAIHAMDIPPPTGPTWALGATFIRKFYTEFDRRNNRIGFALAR

Renin [2] = target: T1, Renin; assay: Inhibition of human renin at pH 7.0
Pepsin A [3] = target: T2, Pepsin A (Sus scrofa, UniProt P00791); assay: Inhibition of porcine pepsin at pH 4
How it was run: (§1)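 Hydrolysis was followed as the absorbance drop at 290 nm over the first 5–10% of reaction. Percent activity was plotted against inhibitor concentration to give IC50, and Ki = (IC50 − 0.5Et)/(1 + S/Km).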

Pepsin A [4] = target: T2, Pepsin A; assay: Inhibition of porcine pepsin at pH 2.0
Cathepsin D [5] = target: T3, Cathepsin D (Bos taurus, UniProt P80209); assay: Inhibition of bovine cathepsin D at pH 3.1
T3 sequence (P80209 whole entry): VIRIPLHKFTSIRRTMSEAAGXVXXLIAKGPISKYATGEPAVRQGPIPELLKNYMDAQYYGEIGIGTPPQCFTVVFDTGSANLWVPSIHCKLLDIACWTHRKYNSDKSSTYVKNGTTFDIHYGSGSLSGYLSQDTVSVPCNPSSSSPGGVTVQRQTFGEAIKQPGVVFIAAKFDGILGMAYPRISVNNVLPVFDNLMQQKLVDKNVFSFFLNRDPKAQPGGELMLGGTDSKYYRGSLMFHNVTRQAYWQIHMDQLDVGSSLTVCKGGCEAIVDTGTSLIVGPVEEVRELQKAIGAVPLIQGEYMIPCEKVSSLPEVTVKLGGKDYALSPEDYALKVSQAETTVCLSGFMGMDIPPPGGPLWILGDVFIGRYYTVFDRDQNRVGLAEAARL

Pepsin A [6] = target: T2, Pepsin A; assay: Inhibition of porcine pepsin at pH 1.9
Pepsin A [7] = target: T2, Pepsin A; assay: Inhibition of porcine pepsin at pH 4.0; how it was run: as §1
Renin [8] = target: T1, Renin; assay: Inhibition of human renin at pH 7.4
Cathepsin D [9] = target: T3, Cathepsin D; assay: Inhibition of bovine cathepsin D at pH 3.3(no inhibition)
Cathepsin D [10] = target: T3, Cathepsin D; assay: Inhibition of bovine cathepsin D at pH 3.2
Pepsin A [11] = target: T4, Pepsin A (Homo sapiens, UniProt P0DJD9); assay: Inhibition of human pepsin at pH 2.0
Pepsin A [12] = target: T4, Pepsin A; assay: Inhibition of human pepsin at pH 3.1
Pepsin A [13] = target: T2, Pepsin A; assay: Inhibition of porcine pepsin at pH 4.0 (time-dependent inhibition, T1/2>30 s)

T2 sequence (P00791 whole entry): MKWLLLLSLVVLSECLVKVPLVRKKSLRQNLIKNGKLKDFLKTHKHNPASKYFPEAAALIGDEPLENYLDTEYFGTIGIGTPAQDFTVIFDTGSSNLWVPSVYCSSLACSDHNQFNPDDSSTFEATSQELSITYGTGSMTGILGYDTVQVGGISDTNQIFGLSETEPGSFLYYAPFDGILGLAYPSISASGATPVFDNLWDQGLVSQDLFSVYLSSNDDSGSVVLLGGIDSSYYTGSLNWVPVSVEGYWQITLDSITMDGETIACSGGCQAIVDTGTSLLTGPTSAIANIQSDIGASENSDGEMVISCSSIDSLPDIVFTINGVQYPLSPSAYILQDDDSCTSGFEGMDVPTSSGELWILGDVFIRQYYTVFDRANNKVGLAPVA
T4 sequence (P0DJD9 whole entry): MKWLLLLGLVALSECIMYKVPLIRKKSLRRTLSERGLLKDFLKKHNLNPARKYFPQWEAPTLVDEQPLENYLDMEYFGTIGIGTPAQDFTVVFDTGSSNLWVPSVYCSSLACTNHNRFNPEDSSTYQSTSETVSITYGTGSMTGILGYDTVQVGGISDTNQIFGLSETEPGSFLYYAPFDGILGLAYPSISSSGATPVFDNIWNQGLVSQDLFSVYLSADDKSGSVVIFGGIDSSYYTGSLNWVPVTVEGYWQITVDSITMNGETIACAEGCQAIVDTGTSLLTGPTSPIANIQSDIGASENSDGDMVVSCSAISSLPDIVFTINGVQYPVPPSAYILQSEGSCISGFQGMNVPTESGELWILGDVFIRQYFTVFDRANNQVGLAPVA

SMILES | pIC50 (Pepsin A [4]) | pKi (Pepsin A [7]) | pKi (Renin [8]) | further results
CC[C@H](C)[C@H](NC(=O)C(F)(F)C(=O)C(CC(C)C)NC(=O)[C@H](Cc1c[nH]cn1)NC(=O)[C@H](Cc1ccccc1)NC(=O)OC(C)(C)C)C(=O)NCc1ccccn1 (stereo not given in full) |  |  |  | pIC50 (Renin [1]): 8.85; pIC50 (Renin [2]): 8.00
COC(=O)[C@H](Cc1ccccc1)NC(=O)[C@H](C)NC(=O)C[C@H](O)[C@H](CC(C)C)NC(=O)[C@H](Cc1c[nH]cn1)NC(=O)CNC(=O)[C@@H](N)Cc1ccccc1 (H-FGH[Sta]AF-OMe) |  |  |  | pKi (Pepsin A [3]): 6.82
COC(=O)CC(O)[C@H](CC(C)C)NC(=O)[C@H](C)NC(=O)CC(O)[C@H](CC(C)C)NC(=O)[C@H](Cc1c[nH]cn1)NC(=O)[C@H](Cc1c[nH]c2ccccc12)NC(=O)OC(C)(C)C (stereo not given in full) | 6.07 |  |  | pIC50 (Renin [1]): 8.26
CC(C)CC(NC(=O)CCc1ccccc1)SCC(O)C(CC1CCCCC1)NC(=O)[C@H](Cc1cnc[nH]1)NC(=O)[C@H](Cc1ccccc1)NC(=O)OC(C)(C)C (stereo not given in full) |  |  |  | pIC50 (Cathepsin D [5]): < 4.00; pIC50 (Pepsin A [6]): < 4.00; pIC50 (Renin [1]): 8.15
CC(C)C[C@H](NC(=O)CC(O)[C@H](CC(C)C)NC(=O)[C@H](Cc1c[nH]cn1)NC(=O)[C@H](Cc1ccccc1)NC(=O)[C@@H]1CCCN1C(=O)[C@@H](N)Cc1c[nH]cn1)C(=O)N[C@@H](Cc1ccccc1)C(N)=O (stereo not given in full) (H-HPFH[Sta(3ξ)]LF-NH2) |  | 7.47 | 8.10 | 
CC[C@H](C)[C@H](NC(=O)[C@@H](NC[C@H](CC(C)C)NC(=O)[C@H](Cc1c[nH]cn1)NC(=O)[C@H](Cc1ccccc1)NC(=O)[C@@H]1CCCN1C(=O)[C@H](Cc1c[nH]cn1)NC(=O)[C@@H]1CCCN1)C(C)C)C(=O)N[C@@H](Cc1c[nH]cn1)C(=O)N[C@@H](CCCCN)C(=O)O |  |  |  | pIC50 (Cathepsin D [9]): < 3.15; pIC50 (Renin [2]): 8.00
COC(=O)CC(O)[C@H](CC(C)C)NC(=O)[C@H](C)NC(=O)CC(O)[C@H](CC(C)C)NC(=O)[C@H](Cc1cnc[nH]1)NC(=O)[C@H](Cc1ccccc1)NC(=O)OC(C)(C)C (stereo in doubt; 17) | 5.89 |  |  | 
CC(C)C[C@H](NC(=O)CC(O)[C@H](CC(C)C)NC(=O)[C@H](C)NC(=O)[C@H](Cc1ccccc1)NC(=O)[C@@H]1CCCN1C(=O)[C@H](Cc1c[nH]cn1)NC(=O)C(C)C)C(=O)N[C@@H](Cc1ccccc1)C(N)=O (stereo not given in full) (Isobutyryl-HPFA[Sta(3ξ)]LF-NH2) |  | 8.40 | 7.00 | 
COC(=O)CC(O)[C@H](CC(C)C)NC(=O)[C@H](C)NC(=O)CC(O)[C@H](CC(C)C)NC(=O)[C@H](Cc1ccccc1)NC(=O)[C@H](Cc1ccccc1)NC(=O)OC(C)(C)C (stereo not given in full) | 7.85 |  |  | pIC50 (Renin [1]): 8.46
COC(=O)[C@H](Cc1ccccc1)NC(=O)[C@H](CC(C)C)NC(=O)CC(O)[C@H](CC(C)C)NC(=O)[C@H](CC(C)C)NC(=O)COC(=O)C(C)(C)C (stereo not given in full) |  | 7.92 | 5.77 | 
COC(=O)CC(O)[C@H](CC(C)C)NC(=O)[C@H](C)NC(=O)CC(O)[C@H](CC(C)C)NC(=O)[C@@H](NC(=O)[C@H](Cc1ccccc1)NC(=O)OCc1ccccc1)C(C)C (stereo not given in full) | 7.22 |  |  | 
CC[C@H](C)[C@H](NC(=O)C(CC(O)C(CC(C)C)NC(=O)[C@H](Cc1c[nH]cn1)N(C)C(=O)[C@H](Cc1ccccc1)NC(=O)[C@@H]1CCCN1C(=O)OC(C)(C)C)C(C)C)C(=O)NCc1ccccn1 (stereo not given in full) (Boc-PF[NMeH][X1]I-{NHCH2(2-pyridyl)}) | 5.17 |  |  | pIC50 (Cathepsin D [10]): 5.20; pIC50 (Renin [1]): 9.59
COC(=O)CC(O)[C@H](CC(C)C)NC(=O)[C@H](C)NC(=O)CC(O)[C@H](CC(C)C)NC(=O)[C@H](Cc1cnc[nH]1)NC(=O)[C@H](Cc1ccccc1)NC(=O)OC(C)(C)C (stereo in doubt; 15) | 5.89 |  |  | 
CC(C)C[C@H](NC(=O)CC(O)[C@H](CC(C)C)NC(=O)[C@H](Cc1c[nH]cn1)NC(=O)[C@H](Cc1ccccc1)NC(=O)[C@@H]1CCCN1C(=O)[C@H](Cc1c[nH]cn1)NC(=O)C(C)C)C(=O)N[C@@H](Cc1ccccc1)C(N)=O (stereo not given in full) (Isobutyryl-HPFH[Sta(3ξ)]LF-NH2) |  | 7.64 | 7.80 | 
COC(=O)[C@H](Cc1ccccc1)NC(=O)[C@H](CC(C)C)NC(=O)CC(O)[C@H](CC(C)C)NC(=O)[C@H](Cc1c[nH]cn1)NC(=O)COC(=O)C(C)(C)C (stereo not given in full) |  | 7.17 | 5.96 | 
CC[C@H](C)[C@H](NC(=O)C(F)(F)C(=O)[C@H](CC(C)C)NC(=O)[C@H](Cc1c[nH]cn1)NC(=O)[C@H](Cc1ccccc1)NC(=O)OC(C)(C)C)C(=O)NCc1ccccn1 |  |  |  | pIC50 (Cathepsin D [5]): 4.40; pIC50 (Cathepsin D [10]): 5.77; pIC50 (Pepsin A [11]): 4.38; pIC50 (Pepsin A [12]): 4.22
COC(=O)[C@H](Cc1ccccc1)NC(=O)[C@H](CC(C)C)NC(=O)CC(O)[C@H](CC(C)C)NC(=O)CCCNC(=O)[C@H](Cc1ccccc1)NC(=O)[C@@H]1CCCN1C(=O)CCCN (stereo not given in full) |  | > 9.00 | 8.05 | 
COC(=O)[C@H](Cc1ccccc1)NC(=O)[C@H](C)NC(=O)C[C@H](O)[C@H](CC(C)C)NC(=O)[C@@H](NC(=O)CNC(=O)[C@@H](N)Cc1ccccc1)C(C)C (H-FGV[Sta]AF-OMe) |  |  |  | pKi (Pepsin A [13]): > 9.00
